Measured values taken from ChEMBL document CHEMBL5724801, “EUbOPEN Chemogenomics Library - Multiplex” (2024).
“And” between values parts separate entries of the source, which are not always exact repeats. Equal entries are not always repeated.

Test system: Fibroblast
Test: Multiplex assay against human fibroblast
Assay type: toxicity, cell-based
Outline: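 Cells stained live at seeding with Hoechst33342, BioTracker Green Microtubule Cytoskeleton Dye, MitoTracker Red and Annexin V Alexa Fluor 680 were imaged on a CQ1 microscope at 37°C and 5% CO2 after compound addition. Their classification by CellPathfinder machine-learning gating ran from Hoechst high-intensity objects versus normal cells, to healthy, pyknosed or fragmented nuclei among normal cells, to mitotic or apoptotic among pyknosed cells. Tubulin, mitochondrial-mass and membrane-permeability phenotypes are per cents of healthy-nucleus cells.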

[1] = 12 h, 1 µM, compound concentration 1 uM
[2] = 12 h, 10 µM, compound concentration 10 uM
[3] = 24 h, 1 µM, compound concentration 1 uM
[4] = 24 h, 10 µM, compound concentration 10 uM
[5] = 48 h, 1 µM, compound concentration 1 uM
[6] = 48 h, 10 µM, compound concentration 10 uM

CCN1CCN(Cc2ccc(Nc3ncc(F)c(-c4cc(F)c5nc(C)n(C(C)C)c5c4)n3)nc2)CC1.CS(=O)(=O)O
Population Apoptotic (%) [1]: 17.78% and 12.5%
Population Fragmented Nuclei (%) [1]: 19.76% and 8.1%
Population Healthy Nuclei (%) [1]: 53.29% and 72.47%
Population Hoechst High Intensity Objects (%) [1]: 0%
Population Mitochondria Different-Phenotype (%) [1]: 15.73% and 16.2%
Population Mitotic Cells (%) [1]: 82.22% and 87.5%
Population Normal (%) [1]: 100%
Population Pyknosed Nuclei (%) [1]: 26.95% and 19.43%
Population Tubulin-Different-Phenotype (%) [1]: 38.2% and 41.9%
Total Cell Count [1]: 167 and 247
Population Apoptotic (%) [2]: 22.89% and 30%
Population Fragmented Nuclei (%) [2]: 14.07% and 8.33%
Population Healthy Nuclei (%) [2]: 54.37% and 75%
Population Hoechst High Intensity Objects (%) [2]: 0%
Population Mitochondria Different-Phenotype (%) [2]: 15.38% and 7.78%
Population Mitotic Cells (%) [2]: 77.11% and 70%
Population Normal (%) [2]: 100%
Population Pyknosed Nuclei (%) [2]: 31.56% and 16.67%
Population Tubulin-Different-Phenotype (%) [2]: 68.53% and 62.59%
Total Cell Count [2]: 263 and 360
Population Apoptotic (%) [3]: 25%
Population Fragmented Nuclei (%) [3]: 16.76% and 6.88%
Population Healthy Nuclei (%) [3]: 56.76%
Population Hoechst High Intensity Objects (%) [3]: 0%
Population Mitotic Cells (%) [3]: 89.8% and 75%
Population Normal (%) [3]: 100%
Population Pyknosed Nuclei (%) [3]: 26.49% and 11.59%
Population Tubulin-Different-Phenotype (%) [3]: 43.81% and 37.78%
Total Cell Count [3]: 185 and 276
Population Apoptotic (%) [4]: 27.71% and 21.01%
Population Fragmented Nuclei (%) [4]: 11.19% and 3.61%
Population Healthy Nuclei (%) [4]: 58.84% and 63.13%
Population Hoechst High Intensity Objects (%) [4]: 0%
Population Mitochondria Different-Phenotype (%) [4]: 23.31% and 9.92%
Population Mitotic Cells (%) [4]: 72.29% and 78.99%
Population Normal (%) [4]: 100%
Population Pyknosed Nuclei (%) [4]: 29.96% and 33.25%
Population Tubulin-Different-Phenotype (%) [4]: 62.58% and 53.05%
Total Cell Count [4]: 277 and 415
Population Apoptotic (%) [5]: 23.08% and 25%
Population Fragmented Nuclei (%) [5]: 17.96% and 9.26%
Population Healthy Nuclei (%) [5]: 75.73% and 86.3%
Population Hoechst High Intensity Objects (%) [5]: 0%
Population Mitotic Cells (%) [5]: 76.92% and 75%
Population Normal (%) [5]: 100%
Population Pyknosed Nuclei (%) [5]: 6.31% and 4.44%
Population Tubulin-Different-Phenotype (%) [5]: 44.23% and 44.64%
Total Cell Count [5]: 206 and 270
Population Apoptotic (%) [6]: 38.62% and 20.77%
Population Fragmented Nuclei (%) [6]: 5.28% and 6.72%
Population Healthy Nuclei (%) [6]: 58.29% and 65.97%
Population Hoechst High Intensity Objects (%) [6]: 0%
Population Mitotic Cells (%) [6]: 61.38% and 79.23%
Population Normal (%) [6]: 100%
Population Pyknosed Nuclei (%) [6]: 36.43% and 27.31%
Population Tubulin-Different-Phenotype (%) [6]: 43.97% and 47.74%
Total Cell Count [6]: 398 and 670

CCn1c(-c2nc3cc(C(=O)N4CCCC(N)C4)ccc3n2C)cc2ccccc21.Cl (stereo not drawn)
Population Fragmented Nuclei (%) [1]: 17% [middle of 4 runs]
Population Healthy Nuclei (%) [1]: 67% and 54% and 55.75% and 78.2%
Population Hoechst High Intensity Objects (%) [1]: 3% and 5% and 0%
Population Membrane Permeable-Phenotype (%) [1]: 0% and 2% and 1.03% and 4.85%
Population Mitotic Cells (%) [1]: 77.42% [middle of 4 runs]
Population Normal (%) [1]: 96% and 94% and 100%
Population Pyknosed Nuclei (%) [1]: 15% and 23% and 28.16% and 14.69%
Population Tubulin-Different-Phenotype (%) [1]: 27% and 41% and 21.65% and 21.21%
Total Cell Count [1]: 128 and 167 and 174 and 211
Population Healthy Nuclei (%) [2]: 63% and 37% and 62.74% and 73.72%
Population Hoechst High Intensity Objects (%) [2]: 1% and 3% and 0%
Population Membrane Permeable-Phenotype (%) [2]: 0% and 10.3% and 7.87%
Population Mitochondria Different-Phenotype (%) [2]: 18% and 19% and 29.7% and 27.78%
Population Mitotic Cells (%) [2]: 58% and 61% and 89.16% and 71.43%
Population Normal (%) [2]: 98% and 96% and 100%
Population Pyknosed Nuclei (%) [2]: 29% [middle of 4 runs]
Population Tubulin-Different-Phenotype (%) [2]: 69% and 80% and 72.73% and 81.48%
Total Cell Count [2]: 221 and 186 and 263 and 293
Population Fragmented Nuclei (%) [3]: 22% [middle of 4 runs]
Population Healthy Nuclei (%) [3]: 68% and 54% and 66.49% and 74.56%
Population Hoechst High Intensity Objects (%) [3]: 0% and 9%
Population Membrane Permeable-Phenotype (%) [3]: 0% and 3% and 2.33% and 7.06%
Population Mitotic Cells (%) [3]: 70.59% [middle of 4 runs]
Population Normal (%) [3]: 99% and 90% and 100%
Population Pyknosed Nuclei (%) [3]: 17% [middle of 4 runs]
Population Tubulin-Different-Phenotype (%) [3]: 30% [middle of 4 runs]
Total Cell Count [3]: 127 and 184 and 194 and 228
Population Healthy Nuclei (%) [4]: 66% and 46% and 70.93% and 75.81%
Population Hoechst High Intensity Objects (%) [4]: 3% and 4% and 0%
Population Membrane Permeable-Phenotype (%) [4]: 0% and 2% and 4.95% and 6.19%
Population Mitochondria Different-Phenotype (%) [4]: 40.95% [middle of 4 runs]
Population Mitotic Cells (%) [4]: 45.1% [middle of 4 runs]
Population Normal (%) [4]: 96% and 95% and 100%
Population Pyknosed Nuclei (%) [4]: 23% [middle of 4 runs]
Population Tubulin-Different-Phenotype (%) [4]: 76% and 82% and 83.33% and 85.24%
Total Cell Count [4]: 231 and 189 and 313 and 277
Population Healthy Nuclei (%) [5]: 67% and 51% and 79.63% and 83.64%
Population Hoechst High Intensity Objects (%) [5]: 2% and 5% and 0%
Population Membrane Permeable-Phenotype (%) [5]: 1% and 2% and 1.16% and 4.47%
Population Normal (%) [5]: 97% and 94% and 100%
Population Pyknosed Nuclei (%) [5]: 8% and 15% and 6.02% and 7.01%
Total Cell Count [5]: 137 and 193 and 216 and 214
Population Apoptotic (%) [6]: 76.92% [middle of 4 runs]
Population Healthy Nuclei (%) [6]: 72% and 57% and 86.19% and 89.14%
Population Hoechst High Intensity Objects (%) [6]: 3% and 0%
Population Membrane Permeable-Phenotype (%) [6]: 0% and 3.83% and 7.75%
Population Mitochondria Different-Phenotype (%) [6]: 22% and 16% and 24.74% and 18.08%
Population Normal (%) [6]: 96% and 100%
Population Pyknosed Nuclei (%) [6]: 8% and 3.3% and 4.28%
Population Tubulin-Different-Phenotype (%) [6]: 85% and 61.67% and 81.55%
Total Cell Count [6]: 232 and 231 and 333 and 304
